Screening results: PubChem, several laboratories
STAT3 activator: activators of IL-6 induced STAT3 signaling; U3A cells, IL-6 STAT3-luciferase reporter, luminescence; 100% = signal with IL-6 EC80 alone; activation (% of control), % at 5.6 µM; hit rate 0.91% among 190,000; AID 871;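 active = activation above the screen-wide mean of compound activation plus 3 SD, cut at about 130% in these data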;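 also: 0% = background luminescence of wells with medium and substrate only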
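Test system: human U3A cells carrying STAT3-luciferase construct; control set: IL-6-only wells as 100% reference; timing: compound pre-incubation 1 h before IL-6, then 6 h stimulation at 37 °C; also added: IL-6 stimulus at 33 ng/mL final; evaluation: % activation versus median of IL-6-stimulated wells; detection: reporter luminescence signal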
STAT3 blocker: reduces IL-6 driven STAT3 reporter signal; U3A cells, IL-6 STAT3-luciferase reporter, luminescence; host cell line lacks STAT1; inhibition, % at 5.5 µM; hit rate 0.89% among 190,000; AID 862;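 active = inhibition above the mean inhibition across all screened compounds plus 3 SD, cut at about 44% in these data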;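 also: 0% = DMSO only wells and 100% = 100 µM nifuroxazide control wells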
APP 5'UTR act: APP 5'UTR luciferase reporter activation; hit rate 1% among 190,000; SH-SY5Y APP 5'UTR luciferase reporter, luminescence; zero percent = DMSO vehicle wells; activation, % at 2 µM; AID 1276;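 active = activation above a set limit, based on mean plus 3 SD of controls, cut at about 140% in these data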
STAT1 inh: inhibitors of IFN-gamma induced STAT1 signaling | NIH 3T3 STAT1-luciferase reporter, luminescence | inhibition, % at 5.5 µM | hit rate 0.35% among 200,000 | AID 920;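 active = inhibition above a set limit, the mean inhibition across all tested compounds plus 3 SD, cut at about 34% in these data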;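 also: 0% = IFN-gamma with DMSO and 100% = IFN-gamma with 300 µM nifuroxazide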
NF-kB neuron act: compounds increasing NF-kB expression in human neuronal cells. NF-kB reporter expression; hits give high values. fold change at 12.5 µM. hit rate 1.6% among 190,000; in the data active = fold change above about 3.3
STAT1 activator: STAT1 signaling activation; hit rate 2.6% among 200,000; NIH 3T3 STAT1-luciferase reporter, IFN-gamma, luminescence; 100% = IFN-gamma alone, no compound; AID 932; activation (% of control), % at 5.5 µM;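 active = activation above the screen-wide mean activation plus 3 SD, cut at about 130% in these data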;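 also: raw ratio to IFN-gamma control signal so 100% means no change and 0% no light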
* marks the source's active call; other numbers are inactive results; nt = no result given. The list is not random: actives were taken first. Their share in the collection is about 4.9%.

SMILES | STAT3 activator | STAT3 blocker | APP 5'UTR act | STAT1 inh | NF-kB neuron act | STAT1 activator
COc1cccc(CNCc2ccc(SC)cc2)c1OC | 101.8 | 5.1 | -10.3 | -4.7 | 1.14 | 104.2
O=S(=O)(c1ccc2c(c1)OCCO2)N1CCN(c2ncnc3sccc23)CC1 | 50.7 | 60.7* | 0.6 | 38.3* | 0.78 | 64.7
Cc1cc(C)c[n+](-c2[nH]c(=O)sc2/C=N/N=C(\N)[S-])c1 | 102.5 | -1.5 | -4.9 | -3.9 | 1.1 | 101.2
N#CCC(=O)Nc1ccc(C(=O)NCC(c2ccco2)N2CCCCC2)cc1 (stereo not given) | 107.3 | 0.8 | 10.6 | -1.1 | 1.17 | 99.1
CCCCCC(=O)Nc1nc2ccccc2[nH]1 | 104.9 | -3.3 | 67.7 | -31.8 | 2.66 | 129.4*
CCC(=O)N1CCN(c2ccccc2NC(=O)c2ccc(-c3cccc([N+](=O)[O-])c3)o2)CC1 | 104.8 | -5.7 | -8.3 | 2.5 | 1.18 | 97.8
Fc1cccc(-c2cc3nc4c(c(NCc5ccco5)n3n2)CCCC4)c1 | 92.5 | 15.1 | 165.8* | -47.5 | 4.6* | 142.8*
CCCCOc1ccc(-c2nc(-c3cccnc3)no2)cc1 | 106.8 | -3.8 | 174.8* | -28.6 | 5.2* | 128.4
COC(=O)c1ccc(-c2ncc[nH]2)cc1 | 91.2 | 16.1 | 19.6 | -5.0 | 1.35 | 102.6
Cc1ccc(S(=O)(=O)N2CCC(CN3C(=O)c4cccc5cccc(c45)C3=O)CC2)cc1 | 186.4* | -108.1 | 9.3 | 0.9 | 0.87 | 99.2
COc1ccc(CCC(=O)Nc2sccc2C#N)cc1 | 91.8 | 14.4 | 130.1 | -29.9 | 2.35 | 130.1*
Cc1cccc(NS(=O)(=O)c2cccs2)n1 | 99.6 | 4.3 | 21.1 | 7.4 | 0.98 | 93.2
CCN(CC)c1ccc(/C=N/NC(=O)c2ccc(Br)o2)cc1 | 106.8 | -6.8 | 95.7 | -42.0 | 4.32* | 138.5*
CCOc1ccc2nc(SCc3ccccc3C#N)sc2c1 | 104.5 | 6.2 | 115.6 | -38.0 | 2.87 | 134.2*
CCn1c(COc2ccc(=O)n(-c3ccccc3)n2)n[nH]c1=S | 101.4 | 2.3 | -13.0 | -2.4 | 1.15 | 101.8
COc1ccc(C(=O)/C=C2\NCC3c4ccccc4CCN3C2=O)cc1 (stereo not given) | 134.9* | -37.8 | 6.1 | -0.1 | 0.95 | 100.1
Cc1sc(NC(=O)C2CCCCC2)c(C#N)c1-c1ccccc1 | 111.1 | -8.7 | 45.6 | -33.4 | 1.45 | 129.8*
CCOC(=O)c1[nH]c(C)c(C(=O)Nc2ccc3c(c2)OCCO3)c1C | 92.5 | 14.0 | 28.2 | -0.9 | 1.16 | 100.8
O=C1c2ccccc2C(=O)C1c1ccncc1 | 70.2 | 36.3 | 94.8 | -29.1 | 3.8* | 126.6
COc1cccc(Nc2ncnc3ccccc23)c1 | 99.5 | 5.1 | 55.7 | -18.8 | 2.8 | 117.4
CCOC(=O)c1[nH]c(C)c(C(=O)OCC(=O)N(C)C2CCS(=O)(=O)C2)c1C (stereo not given) | 96.7 | 6.2 | -2.7 | -9.5 | 1.59 | 107.2
c1ccc2nc(-c3ccncc3)ccc2c1 | 96.6 | 9.8 | 6.8 | -26.7 | 1.57 | 124.0
Cc1ccc(-n2c(C)cc(C(=O)CSc3nncs3)c2C)cc1 | 81.5 | 27.5 | 139.2* | -30.7 | 5.42* | 129.4*
O=C(N[C@@H](Cc1ccc(O)cc1)C(=O)O)c1cccnc1 | nt | nt | -11.6 | 1.1 | 1.35 | 100.4
COc1ccc(NC(=O)/C=C/c2c(Cl)nc3ccccn23)cc1 | 85.6 | 21.4 | 9.4 | -21.2 | 0.56 | 116.9
SMILES | STAT3 activator | STAT3 blocker | APP 5'UTR act | STAT1 inh | NF-kB neuron act | STAT1 activator
CCN(CC)C(=O)CSc1nnc(CNc2ccc(F)cc2)o1 | 98.6 | 6.1 | 19.6 | -0.4 | 1.98 | 100.4
N#CC1=C(N)Oc2c(oc(CO)cc2=O)C1c1ccsc1 (stereo not given) | 103.5 | -5.9 | 7.6 | -4.1 | 0.82 | 103.8
c1ccc(-c2nc3ccccc3[nH]2)nc1 | 91.6 | 13.1 | 85.1 | -40.4 | 2.65 | 136.7*
COc1ccc(-c2csc(NS(=O)(=O)c3ccc([N+](=O)[O-])cc3)n2)cc1 | 95.1 | 8.4 | 11.0 | 1.9 | 0.91 | 98.3
Cc1nn(-c2ccccc2)c(C)c1[N+](=O)[O-] | 109.4 | -4.7 | 4.2 | -4.1 | 0.89 | 103.5
O=C(NCc1ccc2c(c1)OCO2)c1cnc2ccccn2c1=O | 106.7 | -1.3 | 8.4 | -5.3 | 1.06 | 103.8
Cc1nn(-c2ccc(F)cc2)c(Cl)c1/C=C/C(=O)N1CCNC(=O)C1 | 99.2 | 3.3 | -7.6 | -9.9 | 1.64 | 107.6
COc1ccc(-c2cc(=O)c3cc(F)ccc3[nH]2)cc1 | 104.8 | -8.7 | 5.2 | -2.5 | 1.21 | 102.3
C/C(=N\O)c1ccc(N2C(=O)C3CC=C(Cl)CC3C2=O)cc1 (stereo not given) | 91.1 | 9.8 | 144.4* | -42.6 | 2.14 | 139.3*
O=C(Nc1ccc2c(c1)oc1ccccc12)c1ccc(Br)o1 | 97.1 | 7.5 | 54.9 | -43.4 | 1.64 | 139.4*
CCN1CCN(c2ccc(NC(=O)c3ccc(F)cc3)cc2Cl)CC1 | 98.6 | 7.9 | 27.4 | -16.8 | 1.59 | 113.3
Cc1ccccc1NC1=NCC(c2ccc([N+](=O)[O-])cc2)S1 (stereo not given) | 89.9 | 15.9 | 18.9 | 22.3 | 1.15 | 78.5
Cc1ccc(C(=O)N2CCN(c3ncnc4c(-c5ccccc5)nsc34)CC2)cc1 | 106.5 | -5.2 | 0.2 | -1.9 | 0.98 | 100.0
CC1=CC(C)C2(CO)COC(c3ccccc3O)C1C2C (stereo not given) | 106.2 | -2.7 | -3.1 | -0.6 | 0.99 | 100.5
Fc1ccc(NC(=S)NNc2ncc(C(F)(F)F)cc2Cl)c(F)c1 | 49.2 | 61.7* | 0.3 | 58.6* | 0.35 | 45.7
CCN(CC)S(=O)(=O)c1cc(C(=O)OCC(=O)Nc2cccc(S(=O)(=O)N(C)C)c2)ccc1F | 108.2 | 2.9 | -6.8 | 4.8 | 0.94 | 94.8
Cc1cc(-c2nc3cccnc3s2)ccc1NS(=O)(=O)c1cccs1 | nt | nt | 74.9 | -51.8 | 2.53 | 145.6*
O=C(Nc1ccc(-c2cn3ccccc3n2)cc1)c1cccs1 | 86.5 | 20.1 | 136.3* | -36.9 | 2.25 | 134.0*
COc1ccc(NC(=O)c2ccccc2F)cc1Cl | 93.8 | 14.4 | 120.4 | -20.6 | 4.32* | 118.9
c1ccc(CSc2ccc(-c3cccs3)nn2)nc1 | 94.3 | 14.6 | 78.3 | -37.9 | 2.45 | 135.9*
CCOC(=O)N1CCC(NC(=O)c2cc(C(=O)Nc3ccc(S(=O)(=O)N4CCOCC4)cc3)ccc2CO)CC1 | 95.0 | 12.4 | -6.9 | -0.9 | 0.93 | 99.9
Cc1ccc(OCC(=O)O/N=C(\N)c2ccccn2)cc1 | 111.7 | -3.1 | 101.4 | -47.2 | 2.51 | 143.9*
COc1ccccc1C(=O)NNC(=S)NC(=O)c1sc2ccccc2c1Cl | 114.7 | -19.1 | 6.4 | -2.3 | 0.92 | 102.1
Cc1cc(/C=C2/C(=O)NN(c3ccccc3)C2=O)c(C)n1-c1cccc(O)c1 | 76.0 | 24.5 | 180.9* | -15.8 | 0.92 | 114.4
CN(C)/C=N/c1ncc(C(=O)c2ccccc2)s1 | 108.8 | 0.1 | 76.2 | -32.3 | 2.52 | 129.0*
Nc1nc(CSc2ccccc2)nc(N2CCCCC2)n1 | 110.8 | -4.9 | 33.0 | -47.8 | 2.36 | 142.1*
O=C(CSc1nnnn1-c1ccccc1)Nc1nsc(-c2ccc(Cl)cc2)n1 | 84.8 | 22.5 | -3.6 | 2.9 | 0.56 | 98.6
